Results taken from ChEMBL document CHEMBL2034859, “Simple, fast and efficient synthesis of β-keto esters from the esters of heteroaryl compounds, its antimicrobial study and cytotoxicity towards various cancer cell lines” (Bioorg Med Chem Lett, 2012).

Tests used:
[1] = test system: HCT-116; test: Cytotoxicity against human HCT116 cells after 48 hrs by WST-1 assay; assay type: functional, cell-based; conditions: HCT-116, 48 h
How it was run: (§1)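 Cells from ATCC were grown in DMEM with 10% heat-inactivated FBS at 37 °C in 5% CO2. Log-phase cells were seeded at 5 × 10^3 per well and left to recover overnight. They were then exposed to a range of compound concentrations for 48 h, with 0.2% DMSO as the vehicle control. CCK-8 (WST) reagent was added for 2 h and absorbance was measured.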

[2] = test system: PANC-1; test: Cytotoxicity against human PANC1 cells at 0.3 uM after 48 hrs by WST-1 assay; assay type: functional
How it was run: (§2)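 Cells from ATCC, grown in DMEM with 10% heat-inactivated FBS at 37 °C in humidified 5% CO2. Log-phase cells seeded at 5 × 10^3 cells/well and left to recover overnight, then exposed to varying compound concentrations for 48 h. Controls received medium with 0.2% DMSO vehicle. CCK-8 ([…]) reagent added at 5 µL/well for 2 h, then absorbance read.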

[3] = test system: Calu-1; test: Cytotoxicity against human Calu1 cells at 0.03 uM after 48 hrs by WST-1 assay; assay type: functional; how it was run: as §1
[4] = test system: PANC-1; test: Cytotoxicity against human PANC1 cells at 0.03 uM after 48 hrs by WST-1 assay; assay type: functional; how it was run: as §2
[5] = test system: ACHN; test: Cytotoxicity against human ACHN cells at 3 uM after 48 hrs by WST-1 assay; assay type: functional; how it was run: as §1
[6] = test system: NCI-H460; test: Cytotoxicity against human NCI-H460 cells at 3 uM after 48 hrs by WST-1 assay; assay type: functional; how it was run: as §2
[7] = test system: MCF-10A; test: Cytotoxicity against human MCF10A cells at 1 uM after 48 hrs by WST1 assay; assay type: cell-based
[8] = test system: HCT-116; test: Cytotoxicity against human HCT116 cells at 0.03 uM after 48 hrs by WST-1 assay; assay type: functional; how it was run: as §1
[9] = test system: MCF-10A; test: Cytotoxicity against human MCF10A cells at 0.01 uM after 48 hrs by WST1 assay; assay type: cell-based
[10] = test system: HCT-116; test: Cytotoxicity against human HCT116 cells at 0.1 uM after 48 hrs by WST-1 assay; assay type: functional; how it was run: as §1
[11] = test system: ACHN; test: Cytotoxicity against human ACHN cells at 0.3 uM after 48 hrs by WST-1 assay; assay type: functional; how it was run: as §1
[12] = test system: Calu-1; test: Cytotoxicity against human Calu1 cells after 48 hrs by WST-1 assay; assay type: functional, cell-based; conditions: Calu-1, 48 h; how it was run: as §1
[13] = test system: ACHN; test: Cytotoxicity against human ACHN cells at 1 uM after 48 hrs by WST-1 assay; assay type: functional; how it was run: as §1
[14] = test system: PANC-1; test: Cytotoxicity against human PANC1 cells at 30 uM after 48 hrs by WST-1 assay; assay type: functional; how it was run: as §2
[15] = test system: NCI-H460; test: Cytotoxicity against human NCI-H460 cells at 10 uM after 48 hrs by WST-1 assay; assay type: functional; how it was run: as §2
[16] = test system: ACHN; test: Cytotoxicity against human ACHN cells at 0.1 uM after 48 hrs by WST-1 assay; assay type: functional; how it was run: as §1
[17] = test system: MCF-10A; test: Cytotoxicity against human MCF10A cells at 0.1 uM after 48 hrs by WST1 assay; assay type: cell-based
[18] = test system: NCI-H460; test: Cytotoxicity against human NCI-H460 cells at 0.1 uM after 48 hrs by WST-1 assay; assay type: functional; how it was run: as §2
[19] = test system: PANC-1; test: Cytotoxicity against human PANC1 cells at 0.1 uM after 48 hrs by WST-1 assay; assay type: functional; how it was run: as §2
[20] = test system: NCI-H460; test: Cytotoxicity against human NCI-H460 cells after 48 hrs by WST-1 assay; assay type: functional, cell-based; conditions: NCI-H460, 48 h; how it was run: as §2
[21] = test system: HCT-116; test: Cytotoxicity against human HCT116 cells at 1 uM after 48 hrs by WST-1 assay; assay type: functional; how it was run: as §1
[22] = test system: NCI-H460; test: Cytotoxicity against human NCI-H460 cells at 0.03 uM after 48 hrs by WST-1 assay; assay type: functional; how it was run: as §2
[23] = test system: HCT-116; test: Cytotoxicity against human HCT116 cells at 0.01 uM after 48 hrs by WST-1 assay; assay type: functional; how it was run: as §1
[24] = test system: HCT-116; test: Cytotoxicity against human HCT116 cells at 3 uM after 48 hrs by WST-1 assay; assay type: functional; how it was run: as §1
[25] = test system: ACHN; test: Cytotoxicity against human ACHN cells at 30 uM after 48 hrs by WST-1 assay; assay type: functional; how it was run: as §1
[26] = test system: Calu-1; test: Cytotoxicity against human Calu1 cells at 0.1 uM after 48 hrs by WST-1 assay; assay type: functional; how it was run: as §1
[27] = test system: MCF-10A; test: Cytotoxicity against human MCF10A cells at 0.3 uM after 48 hrs by WST1 assay; assay type: cell-based
[28] = test system: Calu-1; test: Cytotoxicity against human Calu1 cells at 3 uM after 48 hrs by WST-1 assay; assay type: functional; how it was run: as §1
[29] = test system: MCF-10A; test: Cytotoxicity against human MCF10A cells at 3 uM after 48 hrs by WST1 assay; assay type: cell-based
[30] = test system: PANC-1; test: Cytotoxicity against human PANC1 cells after 48 hrs by WST-1 assay; assay type: functional, cell-based; conditions: PANC-1, 48 h; how it was run: as §2
[31] = test system: PANC-1; test: Cytotoxicity against human PANC1 cells at 10 uM after 48 hrs by WST-1 assay; assay type: functional; how it was run: as §2
[32] = test system: Calu-1; test: Cytotoxicity against human Calu1 cells at 1 uM after 48 hrs by WST-1 assay; assay type: functional; how it was run: as §1
[33] = test system: PANC-1; test: Cytotoxicity against human PANC1 cells at 0.01 uM after 48 hrs by WST-1 assay; assay type: functional; how it was run: as §2
[34] = test system: ACHN; test: Cytotoxicity against human ACHN cells after 48 hrs by WST-1 assay; assay type: functional, cell-based; how it was run: as §1
[35] = test system: Calu-1; test: Cytotoxicity against human Calu1 cells at 0.01 uM after 48 hrs by WST-1 assay; assay type: functional; how it was run: as §1
[36] = test system: HCT-116; test: Cytotoxicity against human HCT116 cells at 0.3 uM after 48 hrs by WST-1 assay; assay type: functional; how it was run: as §1
[37] = test system: NCI-H460; test: Cytotoxicity against human NCI-H460 cells at 1 uM after 48 hrs by WST-1 assay; assay type: functional; how it was run: as §2
[38] = test system: NCI-H460; test: Cytotoxicity against human NCI-H460 cells at 30 uM after 48 hrs by WST-1 assay; assay type: functional; how it was run: as §2
[39] = test system: PANC-1; test: Cytotoxicity against human PANC1 cells at 1 uM after 48 hrs by WST-1 assay; assay type: functional; how it was run: as §2
[40] = test system: MCF-10A; test: Cytotoxicity against human MCF10A cells at 30 uM after 48 hrs by WST1 assay; assay type: cell-based
[41] = test system: PANC-1; test: Cytotoxicity against human PANC1 cells at 3 uM after 48 hrs by WST-1 assay; assay type: functional; how it was run: as §2
[42] = test system: ACHN; test: Cytotoxicity against human ACHN cells at 0.01 uM after 48 hrs by WST-1 assay; assay type: functional; how it was run: as §1
[43] = test system: Calu-1; test: Cytotoxicity against human Calu1 cells at 30 uM after 48 hrs by WST-1 assay; assay type: functional; how it was run: as §1
[44] = test system: HCT-116; test: Cytotoxicity against human HCT116 cells at 10 uM after 48 hrs by WST-1 assay; assay type: functional; how it was run: as §1
[45] = test system: MCF-10A; test: Cytotoxicity against human MCF10A cells at 0.03 uM after 48 hrs by WST1 assay; assay type: cell-based
[46] = test system: Calu-1; test: Cytotoxicity against human Calu1 cells at 10 uM after 48 hrs by WST-1 assay; assay type: functional; how it was run: as §1
[47] = test system: Calu-1; test: Cytotoxicity against human Calu1 cells at 0.3 uM after 48 hrs by WST-1 assay; assay type: functional; how it was run: as §1
[48] = test system: ACHN; test: Cytotoxicity against human ACHN cells at 10 uM after 48 hrs by WST-1 assay; assay type: functional; how it was run: as §1
[49] = test system: ACHN; test: Cytotoxicity against human ACHN cells at 0.03 uM after 48 hrs by WST-1 assay; assay type: functional; how it was run: as §1
[50] = test system: MCF-10A; test: Cytotoxicity against human MCF10A cells at 10 uM after 48 hrs by WST1 assay; assay type: cell-based
[51] = test system: NCI-H460; test: Cytotoxicity against human NCI-H460 cells at 0.3 uM after 48 hrs by WST-1 assay; assay type: functional; how it was run: as §2
[52] = test system: HCT-116; test: Cytotoxicity against human HCT116 cells at 30 uM after 48 hrs by WST-1 assay; assay type: functional; how it was run: as §1
[53] = test system: MCF-10A; test: Cytotoxicity against human MCF10A cells after 48 hrs by WST1 assay; assay type: cell-based
[54] = test system: NCI-H460; test: Cytotoxicity against human NCI-H460 cells at 0.01 uM after 48 hrs by WST-1 assay; assay type: functional; how it was run: as §2

Q: With CCOC(=O)C(C)C(=O)c1cnccn1 (centres undefined) as the compound, how does the IC50 [1] read?
A: 1300 nM

Q: And the Activity [2]?
A: 15.9%

Q: What about the Activity [3] of the same compound?
A: 2.9%

Q: What about the Activity [4] of the same compound?
A: 10%

Q: And the Activity [5]?
A: 51.6%

Q: What about the Activity [6] of the same compound?
A: 55%

Q: What about the Activity [7] of the same compound?
A: 6.3%

Q: What about the Activity [8] of the same compound?
A: 18.8%

Q: What about the Activity [9] of the same compound?
A: -15.2%

Q: What about the Activity [10] of the same compound?
A: 26.9%

Q: And the Activity [11]?
A: 27.9%

Q: What about the IC50 [12] of the same compound?
A: 2800 nM

Q: And the Activity [13]?
A: 46.2%

Q: What about the Activity [14] of the same compound?
A: 100%

Q: And the Activity [15]?
A: 87%

Q: What about the Activity [16] of the same compound?
A: 19%

Q: What about the Activity [17] of the same compound?
A: -9.5%

Q: And the Activity [18]?
A: 14.2%

Q: What about the Activity [19] of the same compound?
A: 13.6%

Q: What about the IC50 [20] of the same compound?
A: 3000 nM

Q: And the Activity [21]?
A: 44.8%

Q: What about the Activity [22] of the same compound?
A: 6.7%

Q: What about the Activity [23] of the same compound?
A: 9.4%

Q: What about the Activity [24] of the same compound?
A: 92.2%

Q: What about the Activity [25] of the same compound?
A: 82.3%

Q: What about the Activity [26] of the same compound?
A: 6.7%

Q: And the Activity [27]?
A: -6.8%

Q: And the Activity [28]?
A: 60.8%

Q: And the Activity [29]?
A: 24%

Q: What about the IC50 [30] of the same compound?
A: 2900 nM

Q: And the Activity [31]?
A: 92.1%

Q: What about the Activity [32] of the same compound?
A: 22.8%

Q: And the Activity [33]?
A: 8.3%

Q: What about the IC50 [34] of the same compound?
A: 3000 nM

Q: What about the Activity [35] of the same compound?
A: 1.5%

Q: And the Activity [36]?
A: 32.3%

Q: What about the Activity [37] of the same compound?
A: 44.6%

Q: What about the Activity [38] of the same compound?
A: 100%

Q: And the Activity [39]?
A: 29.2%

Q: And the Activity [40]?
A: 82.8%

Q: What about the Activity [41] of the same compound?
A: 67.8%

Q: And the Activity [42]?
A: -23.4%

Q: What about the Activity [43] of the same compound?
A: 99.2%

Q: And the Activity [44]?
A: 90%

Q: And the Activity [45]?
A: -14.1%

Q: What about the Activity [46] of the same compound?
A: 85.3%

Q: What about the Activity [47] of the same compound?
A: 9.4%

Q: And the Activity [48]?
A: 67.4%

Q: What about the Activity [49] of the same compound?
A: -28.9%

Q: And the Activity [50]?
A: 39.1%

Q: And the Activity [51]?
A: 38.6%

Q: What about the Activity [52] of the same compound?
A: 100%

Q: What about the IC50 [53] of the same compound?
A: 21.2 µM

Q: What about the Activity [54] of the same compound?
A: 3.6%
